{"data": "Experimental data gathered from unrelated publications", "target": "5'-AMP-activated protein kinase catalytic subunit alpha-2 (PRKAA2, Homo sapiens, UniProt P54646)", "note": "Protocols differ between the studies behind these lines."}
{"SMILES": "O=C(O)c1cc(-c2ccc(C3CCNCC3)cc2)c2ccc(-c3ccc(C(F)(F)F)cc3)cc2c1", "effect on": "cell-free assay", "technique": "competition with immobilised ligand", "concentration": "1 µM", "endpoint": "remaining binding", "result": "100%"}
{"SMILES": "Cc1ccc(C(=O)NCc2ccsc2)cc1C#Cc1cn(C(C)C)c2ncnc(N)c12", "effect on": "enzyme activity", "action": "inhibitor", "concentration": "1 µM", "endpoint": "activity vs control", "result": "80%"}
{"SMILES": "COc1cc(Cl)c(C(=O)N[C@@H](CN[C@H]2CC[C@@H](N)CC2)Cc2ccc(C#N)cc2)cc1-c1ccc(CN[C@H](C)c2ccc(C)cc2)o1", "effect on": "enzyme activity", "action": "inhibitor", "concentration": "1 µM", "endpoint": "remaining activity", "result": "89%"}
{"SMILES": "CCCCN(CCCC)C(=O)CN1C[C@H](c2cc(OC)c3c(c2)OCO3)[C@@H](C(=O)O)[C@@H]1CC(C)(C)CCC", "effect on": "cell-free assay", "technique": "competition with immobilised ligand", "concentration": "1 µM", "endpoint": "remaining binding", "result": "100%"}
{"SMILES": "C=CC(=O)Nc1cc(Nc2nccc(Nc3cc(Cl)c(F)cc3C(C)(C)O)n2)c(OC)cc1N1CC[C@@H](N(C)C)C1", "effect on": "enzyme activity", "action": "inhibitor", "concentration": "1 µM", "endpoint": "inhibition", "result": "12%"}
{"SMILES": "CCCOc1ccc(OC)c(F)c1C(=O)c1ccc(C(=O)N[C@@H]2CNC[C@H]2NC(=O)c2ccc3[nH]ncc3c2)cc1", "effect on": "enzyme activity", "action": "inhibitor", "concentration": "50 nM", "endpoint": "remaining activity", "result": "51%"}
{"SMILES": "c1ccc(CNc2nc(N3CCOc4ccccc43)nc3c2CCCC3)cc1", "effect on": "target engagement in cells", "action": "inhibitor", "technique": "chemoproteomics", "concentration": "20 mM", "endpoint": "inhibition", "result": "-6.2%"}
{"SMILES": "CCCS(=O)(=O)Nc1ccc(F)c(C(=O)c2c[nH]c3ncc(-c4ccc(Cl)cc4)cc23)c1F", "effect on": "enzyme activity", "action": "inhibitor", "concentration": "1 µM", "endpoint": "inhibition", "result": "< 20%"}
{"SMILES": "CCN(CC)c1ccc(C2=NNC(=O)CC2C)cc1[N+](=O)[O-] (stereo not drawn)", "effect on": "enzyme activity", "action": "inhibitor", "concentration": "10 µM", "endpoint": "remaining activity", "result": "108%"}
{"SMILES": "CCCCNc1ncc2c(-c3ccc(F)cc3)nn(C[C@H]3CC[C@H](N)CC3)c2n1", "effect on": "target engagement in cells", "action": "inhibitor", "technique": "chemoproteomics", "concentration": "20 mM", "endpoint": "inhibition", "result": "22.8%"}
{"SMILES": "COc1cc(-c2cc(-c3ccc(N4CCNCC4)cc3)cnc2C)cc(OC)c1OC", "effect on": "enzyme activity", "action": "inhibitor", "concentration": "1 µM", "endpoint": "inhibition", "result": "1%"}
{"SMILES": "CC1=C(C#N)C(c2ccc3c(c2)c(NC(=O)c2ccccc2C)nn3C)C(C#N)=C(C)N1", "effect on": "cell-free assay", "technique": "competition with immobilised ligand", "concentration": "1 µM", "endpoint": "remaining binding", "result": "99%"}
